Screens as filed in PubChem BioAssay.
HKDC1 inh: blocks human hexokinase HKDC1 activity. Q2TB90. recombinant HKDC1, G6PDH/diaphorase resazurin coupled fluorescence. inhibition, % at 20 µM. hit rate 0.16% among 340,000;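 active = inhibition above about 35% when tested at 20 µM, limit read from the data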;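 note: plate controls were DMSO wells with enzyme for no effect and DMSO wells lacking enzyme for full effect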
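Test system: recombinant HKDC1 (HK5) hexokinase enzyme, produced in-house / Doses: 20 µM test compound, 1% DMSO / Timing: 90 min, room temperature / Detection: G6PDH/diaphorase-coupled fluorescence, 1 mM NADP, 100 µM resazurin, 525/613 nm / Control set: DMSO wells with and without enzyme mix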
HDAC3 inhib: blocks human histone deacetylase 3; recombinant HDAC3, fluorogenic peptide/trypsin coupled, fluorescence; hit rate 0.15% among 320,000; O15379; AID 2718; inhibition, % at 8.3 µM; in the data active = inhibition above about 26%, passing the limit was not always enough; inconclusive = no clear call, values can overlap the other calls
ATG4B inh: ATG4B (human) cysteine protease inhibition | hit rate 0.51% among 340,000 | ATG4B cleavage of LC3-PLA2, NBD-HPC fluorescence, 1 h | inhibition, % at 8.33 µM; in the data active = inhibition above about 40%
Target sequence (Q9Y4P1 whole entry, looked up): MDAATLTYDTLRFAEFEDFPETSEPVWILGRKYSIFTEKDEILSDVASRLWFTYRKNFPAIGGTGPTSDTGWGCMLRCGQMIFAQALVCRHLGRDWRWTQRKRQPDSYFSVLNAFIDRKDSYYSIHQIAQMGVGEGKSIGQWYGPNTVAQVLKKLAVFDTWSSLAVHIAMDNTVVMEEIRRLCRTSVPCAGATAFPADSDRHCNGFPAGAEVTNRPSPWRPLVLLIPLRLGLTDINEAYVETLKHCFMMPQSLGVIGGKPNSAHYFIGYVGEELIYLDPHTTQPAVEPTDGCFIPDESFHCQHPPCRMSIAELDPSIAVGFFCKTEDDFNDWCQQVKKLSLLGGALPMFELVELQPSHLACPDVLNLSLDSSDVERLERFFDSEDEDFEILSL
AI-2 QS modul: modulates the Vibrio harveyi AI-2 quorum sensing system. Vibrio harveyi JMH597 AI-2 luminescence/OD600 ratio, 9 h; hits give low values; strain lacks LuxN and CqsS sensors; 0 = neutral-control median. activity change, % at 7.5 µM. hit rate 0.4% among 300,000. AID 2094; in the data active = activity change below about -75%, passing the limit was not always enough; inconclusive = no clear call, values can overlap the other calls;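 note: luminescence divided by OD600 gain over 9 h not by final OD600 alone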
LANA-H2B inh: blocks KSHV LANA binding to histone H2A/H2B; cell-free LANA-H2A/H2B peptide, fluorescence polarization; Q9QR71; inhibition, % (concentration not given with the values); hit rate 0.6% among 320,000; in the data active = inhibition mostly above about 10%, no sharp cut-off; inactive = mostly below about 6.7%
Bfl-1 A1 inh: inhibitors of the anti-apoptotic protein A1, read as caspase activation; AID 2462; hit rate 0.066% among 330,000; caspase activation, % (test concentration not listed); MEF A1-2A-BIM cells, Caspase-Glo 3/7 luminescence, 3 h; percent of clofoctol response, vehicle zero;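 active = over half of replicate activation scores above 10%, or exactly half above 10 with the replicate mean above 10; inconclusive = replicate mean below 10 yet half the replicates above 10; inactive = over half of replicates below 10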
Numbers without * were called inactive; u = inconclusive; x = no result shown; + = active, no number; ! = not confirmed by another sample. This is a sample that favours compounds with a hit; in the whole collection about 1.8% have one here.

SMILES	HKDC1 inh	HDAC3 inhib	ATG4B inh	AI-2 QS modul	LANA-H2B inh	Bfl-1 A1 inh
O=C(COC(=O)C1CCCC1)Nc1ncc(Cl)cc1Cl	3	7	-8	37	2	0
Cc1ccc(NC(=O)CN(C)C(=O)c2ccc(NS(=O)(=O)c3ccc4[nH]c(=O)[nH]c4c3)cc2)cc1	3	3	-4	x	29*	-1
Cc1cc(C2(c3ccc(O)c(C)c3)OC(=O)c3ccccc32)ccc1O	1	7	0	12	-3	0
CC(C)N(C(=O)Cn1cc(S(=O)(=O)CC(=O)NCc2ccc(F)cc2)c2ccccc21)C(C)C	-8	-9	-4	6	5	1
CN1CCCN(C(=O)c2cccc(Br)c2)CC1	-2	3	11	15	12*	1
CCOc1ccc(NC(=O)CN(C)C(=O)c2nc3nc(C)cc(C)n3n2)cc1OCC	2	7	6	x	35*	0
O=C(N/N=C1\CCCc2c1[nH]c1ccc(Cl)cc21)c1ccncc1	-9	-3	-8	3	44*	1
Cc1c(N(C)C)c(=O)n(-c2ccccc2)n1C	-7	-9	7	x	42*	0
O=C(Cc1cccs1)Nc1cc(S(=O)(=O)N2CCCCC2)ccc1Cl	-1	-1	-8	x	82*	1
Cn1c(=O)c2[nH]c(SCc3cccnc3)nc2n(C)c1=S	-1	x	5	x	x	x
COc1ccccc1CCC(=O)OCC(=O)N1c2ccccc2NC(=O)C1(C)C	-5	-1	-8	x	x	0
Cc1cc(-c2nnnn2-c2cc(Cl)cc(Cl)c2)no1	3	2	-5	-5	1	0
Cc1ccc(OC(C)C(=O)N=Nc2c(O)[nH]c3ccc([N+](=O)[O-])cc23)cc1 (stereo not given)	-8	-11	-7	14	12	1
O=C(Cc1ccc(S(=O)(=O)N2CCOCC2)s1)Nc1cc(Cl)ccc1Cl	0	4	-2	x	+	-1
CC(=O)OCC(=O)C1(O)CCC2C3CCC4=CC(=O)CCC4(C)C3(F)C(O)CC21C (stereo not given)	-9	x	-6	x	x	x
CC(=O)NCC1(O)CCCC(C)C1 (stereo not given)	-8	-6	7	8	19*	0
CCC1=NN2C(=N)/C(=C\c3cccn3-c3ccc(Cl)cc3)C(=O)N=C2S1	-10	x	12	37	1	0
NS(=O)(=O)c1ccc(-c2ccc(/C=C3\C(=O)Nc4ccccc43)o2)cc1	x	-2	x	13	1	3
Brc1ccc(CNCCCSc2ncccn2)cc1	-6	35*	5	12	-3	0
COC(=O)c1c(NC(=O)c2ccccc2)sc(Cc2ccccc2)c1C	-9	1	-7	21	-5	0
COc1ccc(C(=O)NNC(=S)NC(=O)c2cccs2)cc1	-2	5	-3	-81*	-2	0
Cc1ccc(Cc2c[nH]c(=S)s2)cc1	-1	6	-11	-89*	-3	0
CCOc1ccc(CNC2CCCCCCC2)cc1OC	-1	6	-3	-16	-3	12*
COc1cc2ccccc2cc1C(=O)Nc1nccs1	-3	-4	-4	0	20*	-2
O=C(CN1CCc2[nH]c3ccccc3c2C1)N1CCCCC1	7	0	-7	16	18*	-1
SMILES	HKDC1 inh	HDAC3 inhib	ATG4B inh	AI-2 QS modul	LANA-H2B inh	Bfl-1 A1 inh
Cn1c(C(C)(O)C(O)c2ccccc2)nc2ccccc21 (stereo not given)	x	1	x	3	-4	0
O=C(NCc1ccco1)c1ccc(Cn2c(=O)c3sccc3n(Cc3cccc(F)c3)c2=O)cc1	7	2	-8	14	3	0
O=C(CCCc1ccccn1)c1ccc(-c2ccccc2)cc1	-2	x	12	x	x	x
Cc1cnc(CNC(=O)c2ccc3oc(Cc4ccc(Cl)cc4)nc3c2)cn1	-2	-4	-6	10	1	1
O=C(Cn1cnc([N+](=O)[O-])n1)N/N=C/c1cc(Cl)ccc1O	-20	10	-5	-84*	-12	0
CC(C)(C)OC(=O)NCCCCCc1cn([C@@H](CO)C(=O)NCCCCCCCCCCC(=O)N2CCN(C(=O)OC(C)(C)C)CC2)nn1	1	31*	-6	x	-2	0
CC(=O)OCC1=C(C(=O)O)N2C(=O)[C@@H](NC(=O)Cc3ccccc3)[C@H]2SC1	3	x	5	x	x	x
O=C(Nc1nc(-c2ccccn2)cs1)c1ccco1	-6	-2	1	32	6	0
COC(=O)CSc1nc(N)c2c3c(sc2n1)C(c1ccccc1)SC(c1ccccc1)C3 (stereo not given)	-6	-1	5	6	0	16*
Cc1nnc(NC(=O)CSc2ccc(-c3ccco3)nn2)s1	5	1	-11	-39	-3	0
Cc1ccc(C2(CCNCc3ccc(N(C)C)cc3)CCOC(C(C)C)C2)cc1 (stereo not given)	5	-2	4	11	0	0
COc1cccc(/C=N/n2c(C3CCCCC3)n[nH]c2=S)c1OC	1	-2	-5	13	3	0
O=C(COc1ccccc1)Nc1nnc(-c2ccccc2Cl)o1	-1	7	3	-79*	1	0
O=C(Cn1nc2ccccc2n1)N/N=C/c1cc([N+](=O)[O-])ccc1O	9	7	-13	-86*	-11	-1
COc1cc(NC(=O)Cc2ccc(S(=O)(=O)N3CCOCC3)s2)c(OC)cc1Cl	-2	1	-10	28	4	1
Cc1cccc(C(=O)n2cnnc2N)c1	-9	44*	4	21	-2	1
O=C(NC1CCCCCCC1)C1CCN(c2nc3ccccc3o2)CC1	5	-7	23	6	1	0
CCc1cccc2c(C(=O)COC(=O)c3ccc([N+](=O)[O-])s3)c[nH]c12	4	-1	-36	-206*	-3	1
COc1ccc(C2(C(=O)Nc3ccc(C)cc3)CCOCC2)cc1	-11	0	-2	40	-5	1
